Experimental data taken from ChEMBL document CHEMBL4152190, “Microwave-assisted one-pot synthesis of new phenanthrene fused-tetrahydrodibenzo-acridinones as potential cytotoxic and apoptosis inducing agents” (Eur J Med Chem, 2018).
Active and inactive are the calls of the source. No cut-off for these calls is given here.

Experiments:
[1] = test system: PC-3; assay: Cytotoxicity against human PC3 cells after 48 hrs by MTT assay; format: functional, cell-based; conditions: PC-3, 48 h
Procedure, shortened: (§1)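 ATCC lines grown in DMEM or RPMI with 10% FBS and antibiotic-antimycotic, 37 °C, 5% CO2. Seeded at 3×10^4 cells/well, 24 h before dosing with vehicle (DMSO) controls. […] Cisplatin as reference.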

[2] = test system: HEK-293T; assay: Cytotoxicity against human HEK293T cells after 48 hrs by MTT assay; format: cell-based; procedure, shortened: as §1
[3] = test system: HeLa; assay: Cytotoxicity against human HeLa cells after 48 hrs by MTT assay; format: functional, cell-based; procedure, shortened: as §1
[4] = test system: HT-1080; assay: Cytotoxicity against human HT1080 cells after 48 hrs by MTT assay; format: functional, cell-based; conditions: HT-1080, 48 h; procedure, shortened: as §1
[5] = test system: SK-OV-3; assay: Cytotoxicity against human SKOV3 cells after 48 hrs by MTT assay; format: functional, cell-based; conditions: SK-OV-3, 48 h; procedure, shortened: as §1
[6] = test system: SK-OV-3; assay: Induction of apoptosis in human SKOV3 cells assessed as chromatin condensation at 0.1 to 0.5 uM after 24 hrs by […] staining-based fluorescence microscopic analysis; format: functional, cell-based
Procedure, shortened: (§2)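 SKOV-3 cells on coverslips (5×10^5/well), adhered 24 h, then exposed 24 h. Fixed in 4% formaldehyde 10 min at 4 °C, stained with […] (5 µg/mL) 30 min at room temperature, and nuclear morphology scored by fluorescence microscopy (ex 350/em 460 nm, 20×).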

[7] = Selectivity index, ratio of IC50 for cytotoxicity against human HEK293T cells to IC50 for cytotoxicity against human SKOV3 cells after 48 hrs by MTT assay; format: toxicity, cell-based; conditions: HEK293T cells versus SKOV3 cells, read-out: Ratio IC50
[8] = species: Homo sapiens; assay: Inhibition of F-actin polymerization in human SKOV3 cells assessed as decrease in F-actin extensions at 0.1 to 0.5 uM after 24 hrs by rhodamine-phalloidin/[…] staining-based confocal fluorescence microscopic analysis; format: cell-based
Procedure, shortened: (§3)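 SKOV-3 cells (1×10^6/well) on coverslips, grown 24 h, then exposed 24 h. Washed, fixed in 4% paraformaldehyde in PBS, stained with rhodamine-phalloidin (F-actin) and […] (nuclei), mounted in anti-fade medium, and imaged by confocal microscopy at 20×.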

[9] = test system: SK-OV-3; assay: Induction of apoptosis in human SKOV3 cells assessed as increase in caspase3 activity at 0.5 uM using Ac-DEVDpNA as substrate pretreated for 24 hrs followed by substrate addition and measured for 2 hrs by colorimetric analysis relative to control; format: functional
Procedure, shortened: (§4)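 SKOV-3 cells (2×10^5/well) exposed 24 h, trypsinised, lysed 20 min, and lysate cleared at 15000 rpm for 10 min at 4 °C. Supernatant incubated with reaction buffer and Ac-DEVD-pNA 2 h at 37 °C, then read at 405 nm. Activity expressed as fold of untreated control (set to 1).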

[10] = test system: SK-OV-3; assay: Induction of apoptosis in human SKOV3 cells assessed as increase in caspase3 activity at 0.2 uM using Ac-DEVDpNA as substrate pretreated for 24 hrs followed by substrate addition and measured for 2 hrs by colorimetric analysis relative to control; format: functional; procedure, shortened: as §4
[11] = test system: SK-OV-3; assay: Induction of apoptosis in human SKOV3 cells assessed as nuclear fragmentation at 0.1 to 0.5 uM after 24 hrs by […] staining-based fluorescence microscopic analysis; format: functional, cell-based; procedure, shortened: as §2
[12] = test system: SK-OV-3; assay: Cell cycle arrest in human SKOV3 cells assessed as accumulation of cells at G2/M phase at 0.1 uM after 24 hrs by propidium iodide staining-based flow cytometric analysis (reference value: 14.7%); format: functional
Procedure, shortened: (§5)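 SKOV-3 cells (1×10^6/well) exposed 24 h, trypsinised, washed in PBS, fixed in 70% ethanol 30 min at 4 °C, stained 15 min in the dark at room temperature with PBS containing propidium iodide, Triton X and DNase-free RNase A. DNA content read by flow cytometry (15,000 events per methods; legend cites 10,000 cells). G0/G1, S and G2/M percentages taken from instrument software.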

[13] = test system: SK-OV-3; assay: Induction of apoptosis in human SKOV3 cells assessed as increase in caspase3 activity at 0.1 uM using Ac-DEVDpNA as substrate pretreated for 24 hrs followed by substrate addition and measured for 2 hrs by colorimetric analysis relative to control; format: functional; procedure, shortened: as §4
[14] = test system: SK-OV-3; assay: Induction of apoptosis in human SKOV3 cells assessed as increase in horse shoe shaped nuclei at 0.1 to 0.5 uM after 24 hrs by […] staining-based fluorescence microscopic analysis; format: functional, cell-based; procedure, shortened: as §2
[15] = test system: SK-OV-3; assay: Induction of oxidative stress in human SKOV3 cells assessed as ROS generation by measuring fluorescence intensity at 0.1 uM after 24 hrs by carboxy-H2DCFDA dye-based flow cytometric analysis (reference value: 100%); format: functional
Procedure, shortened: (§6)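 SKOV-3 cells (2×10^5/well) exposed 24 h, trypsinised, and loaded with 10 µM carboxy-H2DCFDA in PBS 15 min at room temperature in the dark. After washing, green DCF fluorescence was read by flow cytometry and expressed as % of control (100%).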

[16] = test system: SK-OV-3; assay: Induction of oxidative stress in human SKOV3 cells assessed as ROS generation by measuring fluorescence intensity at 0.5 uM after 24 hrs by carboxy-H2DCFDA dye-based flow cytometric analysis (reference value: 100%); format: functional; procedure, shortened: as §6
[17] = species: Homo sapiens; assay: Inhibition of F-actin polymerization in human SKOV3 cells assessed as induction of stress fibers disruption around nucleus at 0.1 to 0.5 uM after 24 hrs by rhodamine-phalloidin/[…] staining-based confocal fluorescence microscopic analysis; format: cell-based; procedure, shortened: as §3
[18] = test system: SK-OV-3; assay: Cell cycle arrest in human SKOV3 cells assessed as accumulation of cells at S phase at 0.2 uM after 24 hrs by propidium iodide staining-based flow cytometric analysis (reference value: 5%); format: functional; procedure, shortened: as §5
[19] = test system: SK-OV-3; assay: Cell cycle arrest in human SKOV3 cells assessed as accumulation of cells at G2/M phase at 0.2 uM after 24 hrs by propidium iodide staining-based flow cytometric analysis (reference value: 14.7%); format: functional; procedure, shortened: as §5
[20] = test system: SK-OV-3; assay: Cell cycle arrest in human SKOV3 cells assessed as accumulation of cells at S phase at 0.5 uM after 24 hrs by propidium iodide staining-based flow cytometric analysis (reference value: 5%); format: functional; procedure, shortened: as §5
[21] = test system: SK-OV-3; assay: Induction of oxidative stress in human SKOV3 cells assessed as ROS generation by measuring fluorescence intensity at 0.1 to 0.5 uM after 24 hrs by carboxy-H2DCFDA dye-based flow cytometric analysis relative to untreated control; format: functional; procedure, shortened: as §6
[22] = test system: SK-OV-3; assay: Induction of oxidative stress in human SKOV3 cells assessed as ROS generation by measuring fluorescence intensity at 0.2 uM after 24 hrs by carboxy-H2DCFDA dye-based flow cytometric analysis (reference value: 100%); format: functional; procedure, shortened: as §6
[23] = test system: SK-OV-3; assay: Induction of apoptosis in human SKOV3 cells assessed as increase in pyknotic nuclei at 0.1 to 0.5 uM after 24 hrs by […] staining-based fluorescence microscopic analysis; format: functional, cell-based; procedure, shortened: as §2
[24] = test system: SK-OV-3; assay: Inhibition of spheroid growth in human SKOV3 cells at 0.5 uM after 72 hrs by phase contrast microscopic analysis; format: functional, cell-based
Procedure, shortened: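 SKOV-3 cells (5000/well) in ultra-low-attachment round-bottom wells, grown 2 days to form spheroids, then exposed for 72 h. Spheroid growth and surface area assessed by phase contrast microscopy.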

[25] = test system: SK-OV-3; assay: Cell cycle arrest in human SKOV3 cells assessed as accumulation of cells at S phase at 0.1 uM after 24 hrs by propidium iodide staining-based flow cytometric analysis (reference value: 5%); format: functional; procedure, shortened: as §5
[26] = test system: SK-OV-3; assay: Cell cycle arrest in human SKOV3 cells assessed as accumulation of cells at G2/M phase at 0.5 uM after 24 hrs by propidium iodide staining-based flow cytometric analysis (reference value: 14.7%); format: functional; procedure, shortened: as §5
[27] = test system: SK-OV-3; assay: Induction of apoptosis in human SKOV3 cells assessed as disruption of mitochondrial membrane potential at 0.1 to 0.5 uM after 24 hrs by JC-1 dye-based fluorescence microscopic analysis; format: functional, cell-based
Procedure, shortened: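 SKOV-3 cells at 5×10^5 cells/mL, adhered overnight, exposed 24 h with DMSO-treated controls. Stained with JC-1 (5 µg/mL in PBS) 30 min at room temperature, washed, and imaged in red (J-aggregate) and green (monomer) channels by fluorescence microscopy at 20×.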

[28] = test system: SK-OV-3; assay: Cell cycle arrest in human SKOV3 cells assessed as decrease in cells at G0/G1 phase at 0.1 to 0.5 uM after 24 hrs by propidium iodide staining-based flow cytometric analysis; format: functional; procedure, shortened: as §5

In the case of `COc1cc2c3c(c4cc(OC)c(OC)cc4c2cc1OC)C(c1ccc(C(F)(F)F)cc1)C1=C(CC(C)(C)CC1=O)N3` (stereo not drawn), the IC50 [1] is reported as 31.4 µM, the IC50 [2] is reported as 35.7 µM and the IC50 [3] is reported as > 50 µM. The IC50 [4] was 15.6 µM and the IC50 [5] was 18.6 µM.

In the case of `COc1cc2c3c(c4cc(OC)c(OC)cc4c2cc1OC)C(c1cccc(C(F)(F)F)c1)C1=C(CCCC1=O)N3` (stereo not drawn), the Activity [6] is reported as “Active”, the selectivity ratio at 48 h [7] is reported as 77 and the inhibition [8] is reported as “Active”. For the same compound, the “fold change (FC)” value [9] was 3.78, the IC50 [1] was 11.8 µM and the “fold change (FC)” value [10] was 2.45. The Activity [11] was “Active”, the Activity [12] was 22.6% and the “fold change (FC)” value [13] was 1.58. For the same compound, the Activity [14] was “Active”, the Activity [15] was 128.5% and the Activity [16] was 204.76%. For the same compound, the inhibition [17] was “Active”, the Activity [18] was 19.3% and the IC50 [2] was 18.5 µM. It also gave an Activity [19] of 33.5%, an IC50 [3] of 4.38 µM and an Activity [20] of 14.1%. The “fold change (FC)” value [21] was 2, the IC50 [4] was 3.89 µM and the IC50 [5] was 0.24 µM. The Activity [22] was 150.3%, the Activity [23] was “Active” and the inhibition [24] was “Active”. For the same compound, the Activity [25] was 2.3%, the Activity [26] was 37.9% and the Activity [27] was “Active”. The Activity [28] was “Active”.

Work on `COc1cc2c3c(c4cc(OC)c(OC)cc4c2cc1OC)C(c1cc(OC)c(OC)c(OC)c1)C1=C(CC(C)(C)CC1=O)N3` (stereo not drawn) yielded an IC50 [1] of 8.9 µM, an IC50 [2] of 29.2 µM and an IC50 [3] of 12.1 µM. It also gave an IC50 [4] of 16.3 µM and an IC50 [5] of 10.8 µM.

With `COc1cc2c3c(c4cc(OC)c(OC)cc4c2cc1OC)C(c1cccc2ccccc12)C1=C(CCCC1=O)N3` (stereo not drawn) the IC50 [1] was 5.31 µM, the IC50 [2] was 14.4 µM and the IC50 [3] was 6.87 µM. For the same compound, the IC50 [4] was 3.83 µM and the IC50 [5] was 2.67 µM.

`COc1cc2c3c(c4cc(OC)c(OC)cc4c2cc1OC)C(c1cccs1)C1=C(CCCC1=O)N3` (stereo not drawn) showed an IC50 [1] of 5.89 µM, an IC50 [2] of 15.5 µM and an IC50 [3] of 2.46 µM. The IC50 [4] was 3.78 µM and the IC50 [5] was 2.35 µM.

In the case of `COc1cc2c3c(c4cc(OC)c(OC)cc4c2cc1OC)C(c1ccc(Br)cc1)C1=C(CC(C)(C)CC1=O)N3` (stereo not drawn), the IC50 [1] is reported as 12.4 µM, the IC50 [2] is reported as 36.3 µM and the IC50 [3] is reported as 31.6 µM. For the same compound, the IC50 [4] was 11.6 µM and the IC50 [5] was 15.5 µM.

With `COc1cc2c3c(c4cc(OC)c(OC)cc4c2cc1OC)C(c1ccc(C(C)C)cc1)C1=C(CC(C)(C)CC1=O)N3` (stereo not drawn) the IC50 [1] was > 50 µM, the IC50 [2] was 25.7 µM and the IC50 [3] was > 50 µM. It also gave an IC50 [4] of 32.3 µM and an IC50 [5] of 11.5 µM.

In the case of `COc1cc2c3c(c4cc(OC)c(OC)cc4c2cc1OC)C(c1cc(OC)c(O)c(OC)c1)C1=C(CC(C)(C)CC1=O)N3` (stereo not drawn), the IC50 [1] is reported as 6.84 µM, the IC50 [2] is reported as > 50 µM and the IC50 [3] is reported as 9.42 µM. The IC50 [4] was 7.64 µM and the IC50 [5] was 6.5 µM.

With `COc1cc(C2C3=C(CC(C)(C)CC3=O)Nc3c2c2cc(OC)c(OC)cc2c2cc(OC)c(OC)cc32)ccc1O` (stereo not drawn) the IC50 [1] was 23.8 µM, the IC50 [2] was > 50 µM and the IC50 [3] was 11.7 µM. For the same compound, the IC50 [4] was 9.83 µM and the IC50 [5] was 13.6 µM.
